Screening results as filed in PubChem BioAssay.
The full list was thinned out, with hits kept by preference.
UPR CHOP act: apoptotic UPR (CHOP) activation; CHO-CHOP luciferase reporter, luminescence; percent of tunicamycin response over DMSO baseline; activation, % at 10 µM; actives 0.34% (n = 330,000);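 active = at 10 µM dose, activation of 40% or more, normalized to positive control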
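System: CHO-CHOP luciferase reporter cell line | Buffer or medium: F12 medium containing 10% fetal bovine serum | Doses: One dose, 10 µM in 0.5% DMSO | Times: 6 h compound exposure at 37 °C after overnight seeding | Signal: Luciferase luminescence | Read-out: % activation vs tunicamycin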
697 NFkB inh: inhibitors of the PMA/ionomycin-induced NF-kB reporter in 697 B cells; 697 B-cell NF-kB luciferase reporter, 16 h; inhibition, % at 4 µM; actives 0.33% (n = 330,000); AID 435022; in the data active = inhibition above about 35%
CHOP inhibitor: blocks CHOP induction under ER stress. actives 3.8% (n = 220,000). CHO-K1 CHOP-promoter luciferase, tunicamycin-induced, 15-18 h. inhibition, % at 10 µM;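 active = compounds that reduced the stress-induced luciferase reporter signal by more than about 70% of percent inhibition, limit read from the data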
XBP1 UPR activ: adaptive UPR (XBP1) activation | CHO-XBP1 luciferase reporter, IRE1-XBP1 UPR activation, luminescence; percent of tunicamycin response, DMSO as zero | actives 0.33% (n = 330,000) | activation, % at 20 µM;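 active = versus positive control, 20 µM dose yields 30% or more activation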
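Assay system: IRE1-XBP1 luciferase reporter CHO line. Input: 1000 cells/well. Buffer or medium: F12 with 10% serum. Doses: 20 µM, 1% DMSO. Times: overnight seeding at 37 °C, 6 h compound treatment at 37 °C. Technique: Steady-Glo luciferase glow luminescence, 10 min after reagent addition.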
Jurkat NFkB inh: inhibitors of the PMA/ionomycin-induced NF-kB reporter in Jurkat cells | PMA/ionomycin-induced NF-kB luciferase reporter, luminescence | AID 435003 | inhibition, % at 4 µM | actives 0.53% (n = 330,000); in the data active = inhibition above about 50%
Of the large screens only hits and unclear results are named; the others gave an inactive call.

O=S(=O)(NC1C2CC3CC(C2)CC1C3)c1ccccc1 (stereo not given)	none (no result: CHOP inhibitor)
C/C(=N\NC(=O)CNc1cccc(Cl)c1C)c1cccs1	CHOP inhibitor 92
CCN(CC)S(=O)(=O)c1ccc(N2CCOCC2)c(NC(=O)c2ccc(F)cc2)c1	none
COc1ccc(CCNc2ccc(C(CC(N)=O)NC(=O)Cc3cccc4ccccc34)cc2[N+](=O)[O-])cc1 (stereo not given)	none
COc1ccccc1C1CC(c2cccs2)=Nc2ccccc2S1 (stereo not given)	CHOP inhibitor 84
CC(O)CNc1nc2c(c(=O)n(Cc3ccc(Cl)c(Cl)c3)c(=O)n2C)n1C (stereo not given)	CHOP inhibitor 78
N#C/C(=C\c1cn[nH]c1-c1ccccc1)C(=O)NC1CCCCCC1	CHOP inhibitor 72
Cc1cc(/C=C2\C(=N)N3N=C(C(C)C)SC3=NC2=O)c(C)n1-c1ccccc1	none
Cc1ccc(S(=O)(=O)NCCC(=O)N2CCN(Cc3ccccc3)CC2)cc1	CHOP inhibitor 82
Cc1ccccc1OCc1nc(-c2ccc(NC(=O)c3ccco3)cc2)no1	none
COc1cccc(/C=N/N2CCN(c3ccccc3OC)CC2)c1	CHOP inhibitor 76
Cc1cccc(NC(=O)C2CCCN(S(=O)(=O)c3cccs3)C2)c1C (stereo not given)	none (no result: CHOP inhibitor)
CCCCNS(=O)(=O)c1ccc2nc(-c3cccnc3)cc(C(=O)NC(C)CC)c2c1 (stereo not given)	CHOP inhibitor 101
COc1cc(C(=O)O/N=C2/C=C(C)C(=O)C=C2C)cc(OC)c1OC	UPR CHOP act 95.9
O=C(NC(=S)Nc1cccc(Cl)c1N1CCCCC1)c1cccs1	none
C(=N\Nc1nc2ccccc2[nH]1)/c1ccccc1	none
CC(C)(C)n1nnnc1C(c1cccc(C#N)c1)N1CCC(Cc2ccccc2)CC1 (stereo not given)	CHOP inhibitor 80
CCOC(=O)c1ccc(NC(=O)CCc2nc(-c3ccccc3Cl)no2)cc1	CHOP inhibitor 81
COc1cc(-c2nnc(COc3ccc(Cl)cc3C)o2)cc(OC)c1OC	CHOP inhibitor 71.6
Cc1ccc(C)c(NC(=S)N=Nc2c(O)n(C)c3ccc(S(=O)(=O)N4CCOCC4)cc23)c1	none
COC(=O)[C@H](C(C)C)N(Cc1ccccc1)S(=O)(=O)CCN1CCCC1	none (no result: CHOP inhibitor, Jurkat NFkB inh)
CN(C)CCCN1CC(C(=O)O)CC1=O (stereo not given)	CHOP inhibitor 76
O=C(NN1C(=O)c2ccccc2NC1c1ccccn1)c1ccccc1 (stereo not given)	none
CC(C)CCNC(=O)CCC(=O)NNc1nc2ccccc2c2nc(-c3ccccc3)nn12	CHOP inhibitor 79
Cc1ccc(NS(=O)(=O)c2ccc(NC(=O)C(C)Sc3ccc(Cl)cc3)cc2)c(C)c1 (stereo not given)	CHOP inhibitor 82.6
O=C1/C(=C/c2ccccc2)CCCc2ccccc21	CHOP inhibitor 89.2
COC(=O)[C@@H](NC(=O)NC1CCCCC1C)C(C)C (stereo not given in full)	none
O=c1cc2c(n[nH]1)-c1ccccc1CC2	none (no result: CHOP inhibitor)
O=C(CSc1cccc(C(F)(F)F)c1)N1CCN(S(=O)(=O)c2ccccc2)CC1	CHOP inhibitor 81
O=C(O)C1CC(=O)N(CCc2ccccc2)C1 (stereo not given)	none
Cc1ccc(S(=O)(=O)N(CC(=O)Nc2ccccc2C(=O)O)c2ccc(Cl)cc2)cc1	none
COc1ccc(Cn2c(CCC(=O)Nc3ccccc3)nc3cccnc32)cc1	none
O=C(Nc1nc(-c2ccccc2)cs1)NC1CCCCC1	CHOP inhibitor 93.2
Cc1cc(C)nc(N2CCC(C(=O)Nc3nnc(C)s3)CC2)n1	none
O=C(O)CCC/C=C\C[C@@H]1[C@@H](/C=C/[C@H](O)C2Cc3ccccc3C2)[C@@H](F)C[C@@H]1O	none (no result: UPR CHOP act, 697 NFkB inh, XBP1 UPR activ, Jurkat NFkB inh)
COc1ccc(C(=O)NCCc2ccc(C(F)(F)F)cc2)cc1S(=O)(=O)N1CCOCC1	none (no result: CHOP inhibitor)
O=C(COc1ccccc1)N=C1SC2CS(=O)(=O)CC2N1c1ccc(F)cc1 (stereo not given)	none (no result: CHOP inhibitor)
Cc1nn(-c2nc3ccccc3[nH]2)c(=O)c2ccccc12	CHOP inhibitor 98 (no result: UPR CHOP act, 697 NFkB inh, XBP1 UPR activ, Jurkat NFkB inh)
N=C1S/C(=C\c2cccc3ccccc23)C(=O)N1c1ccc(F)cc1	CHOP inhibitor 99
Oc1ccc(-c2nc3c4c(ncn3n2)-c2ccccc2CC42CCCC2)cc1	CHOP inhibitor 106
Cc1nnc(SCCn2c(N3CCC(Cc4ccccc4)CC3)nc3c2c(=O)[nH]c(=O)n3C)s1	none
COc1ccc(C(=O)Nc2cc3c(cc2OC)CCCC3)cc1Br	CHOP inhibitor 82
COc1ccc(NC(=O)c2c(NC(=O)CNCc3ccco3)sc3c2CCC3)c(OC)c1	CHOP inhibitor 71
COC1CCN(Cc2c(C(=O)N3CCN(C4CCCCC4)CC3)nc3ccccn23)CC1	none (no result: CHOP inhibitor)
CC[N+]1=C(C)C(C)(C)c2cc(C)ccc21	CHOP inhibitor 73.6
CC(C)c1nc2sc3c(NCc4ccco4)ncnc3c2c2c1COC(C)(C)C2	CHOP inhibitor 78
Cc1nc(Nc2ccccc2)[nH]c(=O)c1CCC(C)C	CHOP inhibitor 89
Cc1ccc(/C(O)=C/C(=O)C(=O)NNC(=O)C(O)(c2ccccc2)c2ccccc2)cc1	CHOP inhibitor 85
CC(C)CCOc1ccc(/C=C2\CCn3c2nc2cc(C(=O)O)ccc2c3=O)cc1	CHOP inhibitor 90 (no result: UPR CHOP act, 697 NFkB inh, XBP1 UPR activ, Jurkat NFkB inh)
C#CCNC(=O)C1=C[C@H](c2ccccc2)[C@@H](CCCO)[C@H](OCC)O1	none
COc1ccc(Nc2cc(=O)n(C3CCCCC3)c(=O)[nH]2)c(OC)c1	none
Cc1ccccc1-c1noc(-c2ccc(Cl)cc2)n1	none
COc1ccc(CCNC(=O)C(=O)Nc2ccc3c(c2)OCO3)cc1OC	none
O=S(=O)(N/N=C\c1cn(-c2ccccc2)nc1-c1ccccc1)c1ccccc1	CHOP inhibitor 95.6
CCc1nc(N2CCCCC2C)c2oc3ccccc3c2n1 (stereo not given)	none
Cc1ccccc1Cn1cc(NC(=O)c2nn(C)cc2Cl)cn1	none
O=C(NNc1nc(Nc2ccccc2)nc(N2CCOCC2)n1)Nc1ccc(Cl)cc1	CHOP inhibitor 95
Cc1cccc(NC(=O)c2ccc3c(c2)OCCO3)c1	none (no result: CHOP inhibitor)
Cc1ccc(OCC(=O)O/N=C(\N)Cc2ccc(Cl)cc2)cc1	CHOP inhibitor 77
Cc1cc(NC(=O)CSc2nc(C(C)C)nc3sc(C)c(C)c23)no1	CHOP inhibitor 85
Clc1ccc(Sc2cnc3ccccc3n2)cc1	CHOP inhibitor 76
Cc1cc(C)cc(Nc2cc(=O)n(C3CCCCC3)c(=O)[nH]2)c1	CHOP inhibitor 87
COc1ccc(NC(=O)C2CCCNC2)cc1OCC(C)C (stereo not given)	CHOP inhibitor 77
O=C1CC(NS(=O)(=O)c2cc(F)ccc2F)CN1c1cccc(F)c1 (stereo not given)	none (no result: CHOP inhibitor)
